The record followed here is ChEMBL document CHEMBL1828581 (J Med Chem, 2011).

Usually pKa stands for the negative logarithm of the acid dissociation constant.

Series [1] deals with Plasmodium falciparum. Nature of the series: Resistance index, ratio of IC50 for chloroquine-resistant Plasmodium falciparum K1 to IC50 for chloroquine-sensitive Plasmodium falciparum D10. The series is classed as functional. An outline of the steps: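 Resistance index is the IC50 against the resistant strain divided by the IC50 against D10. Both IC50s come from the lactate dehydrogenase growth assay on asexual blood stages, run by the same serial-dilution protocol.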

The nature of series [2]: Inhibition of beta-hematin formation assessed as equivalents of drug relative to hematin for 50% inhibition at pH 4.5 by BHIA assay. The series is classed as functional. The method, boiled down: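 β-Hematin formation mediated by 4.5 M acetate, pH 4.5, in a 96-well plate format. Unconverted hematin is dissolved with 5% (v/v) aqueous pyridine at pH 7.5, which leaves β-hematin undissolved. Result expressed as equivalents of compound relative to hematin at 50% inhibition.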

Series [3] concerns Plasmodium falciparum. Nature of the series: Antimalarial activity against erythrocyte stages of chloroquine-resistant Plasmodium falciparum K1 infected in human erythrocytes by lactate dehydrogenase assay. The series is classed as functional, organism-based. An outline of the steps: (§1)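 Asexual blood-stage P. falciparum in continuous culture (modified Trager–Jensen), read out by parasite lactate dehydrogenase. Stocks are 2 mg/mL in DMSO or methanol. […] IC50 comes from nonlinear dose–response fitting.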

Series [4] concerns Plasmodium falciparum. Nature of the series: Antimalarial activity against erythrocyte stages of chloroquine-sensitive Plasmodium falciparum D10 infected in human erythrocytes by lactate dehydrogenase assay. It is filed as functional, organism-based. An outline of the steps: as §1
The nature of series [5]: Dissociation constant, pKa of the compound with basic tertiary amino group by pH titration method. The series is classed as physicochemical.
A short description of series [6]: Dissociation constant, pKa of the compound with quinoline heteroaromatic N atom by pH titration method. The series is classed as physicochemical.
The test system of series [7] is Plasmodium berghei. As to the kind of experiment: Antimalarial activity against Plasmodium berghei infected in NMRI mouse assessed as reduction of parasitemia level at 30 mg/kg, po administered on day 0, 1, 2 and 3 after postinfection (reference value: 0.38%). The series is classed as functional. More on the design: scale not given: the % may be the effect or the level left.

For series [8], the system named is Plasmodium berghei. Nature of the series: Antimalarial activity against Plasmodium berghei infected in NMRI mouse assessed as parasitized red blood cells level at 100 mg/kg, po administered on day 0, 1, 2 and 3 after postinfection measured on day 4 (reference value: 78%). The series is classed as functional.
Series [9] has as its system Plasmodium berghei. Nature of the series: Antimalarial activity against Plasmodium berghei infected in NMRI mouse assessed as reduction of parasitemia level at 100 mg/kg, po administered on day 0, 1, 2 and 3 after postinfection (reference value: 0.12%). It is filed as functional. On the set-up: scale not given: the % may be the effect or the level left.
Series [10] has as its system Plasmodium berghei. Nature of the series: Antimalarial activity against Plasmodium berghei infected in NMRI mouse assessed as host survival time at 30 mg/kg, po administered on day 0, 1, 2 and 3 after postinfection (reference value: 4 days). It is filed as functional. An outline of the steps: (§2)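 P. berghei in female NMRI mice (modified Peters 4-day test): 0.2 mL of donor blood diluted to 10^8 parasitized erythrocytes/mL given i.v. Oral dosing starts 4 h postinfection, with further daily doses at 24, 48 and 72 h by regimen. Groups of 3 treated and 5 untreated mice. Survival followed to day 30, and survivors are checked for parasitemia.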

Series [11] has as its target T1, Chloroquine resistance transporter (Plasmodium falciparum, UniProt Q9N623).
T1 sequence (Q9N623 whole entry): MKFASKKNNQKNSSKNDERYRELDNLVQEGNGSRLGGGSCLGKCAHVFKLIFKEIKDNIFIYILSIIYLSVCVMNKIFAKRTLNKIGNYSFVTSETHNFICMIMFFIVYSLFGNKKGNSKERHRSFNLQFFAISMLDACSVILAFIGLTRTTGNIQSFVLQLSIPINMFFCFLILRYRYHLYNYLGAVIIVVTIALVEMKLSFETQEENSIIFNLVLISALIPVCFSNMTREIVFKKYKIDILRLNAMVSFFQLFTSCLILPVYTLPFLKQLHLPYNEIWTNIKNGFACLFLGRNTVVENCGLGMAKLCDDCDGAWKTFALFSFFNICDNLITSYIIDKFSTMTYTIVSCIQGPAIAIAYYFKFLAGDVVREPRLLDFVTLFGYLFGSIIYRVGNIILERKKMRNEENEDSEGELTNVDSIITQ
Nature of the series: Inhibition of chloroquine-resistant Plasmodium falciparum Dd2 chloroquine resistance transporter expressed in xenopus laevis oocytes assessed as inhibition of [3H]chloroquine uptake after 1 to 2 hrs. The series is classed as cell-based, Oocyte.

In series [12] the test system is Plasmodium berghei. As to the kind of experiment: Antimalarial activity against Plasmodium berghei infected in NMRI mouse assessed as host survival time at 100 mg/kg, po administered on day 0, 1, 2 and 3 after postinfection (reference value: 4 days). The series is classed as functional. The method, boiled down:
as §2

Series [13] concerns Plasmodium berghei. As to the kind of experiment: Antimalarial activity against Plasmodium berghei infected in NMRI mouse assessed as parasitized red blood cells level at 30 mg/kg, po administered on day 0, 1, 2 and 3 after postinfection measured on day 4 (reference value: 78%). It is filed as functional.
Series [14] can be described thus: Selectivity index, ratio of IC50 for CHO cells to IC50 for chloroquine-sensitive Plasmodium falciparum D10. The series is classed as toxicity, cell-based. The conditions noted are these: hamster, read-out: Ratio IC50. An outline of the steps: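 The D10 value came from parasite lactate dehydrogenase read-out on erythrocytic cultures, 10 two-fold dilutions from 100 ng/mL, with nonlinear dose–response fitting.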

Series [15] has as its system Plasmodium berghei. Nature of the series: Antimalarial activity against Plasmodium berghei infected in NMRI mouse assessed as reduction of parasitemia level at 100 mg/kg, po administered on day 0, 1 and 2 after postinfection (reference value: 0.11%). It is filed as functional. On the set-up: scale not given: the % may be the effect or the level left.
For series [16], the system named is Plasmodium berghei. Nature of the series: Antimalarial activity against Plasmodium berghei infected in NMRI mouse assessed as reduction of parasitemia level at 30 mg/kg, po administered on day 0, 1 and 2 after postinfection (reference value: 0.13%). More on the design: scale not given: the % may be the effect or the level left. The series is classed as functional.

Series [17] concerns Plasmodium berghei. Nature of the series: Antimalarial activity against Plasmodium berghei infected in NMRI mouse assessed as parasitized red blood cells level at 30 mg/kg, po administered on day 0, 1 and 2 after postinfection measured on day 4 (reference value: 78%). It is filed as functional.
In series [18] the test system is Plasmodium berghei. Nature of the series: Antimalarial activity against Plasmodium berghei infected in NMRI mouse assessed as parasitized red blood cells level at 100 mg/kg, po administered on day 0, 1 and 2 after postinfection measured on day 4 (reference value: 78%). The series is classed as functional.
The subject of a further series is CHO. Nature of the series: Cytotoxicity against CHO cells by MTT assay. The series is classed as cell-based. The conditions noted are these: Cricetulus griseus. The method, boiled down: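 CHO cells, MTT colorimetric growth read-out. Compound from a 2 mg/mL stock, tested from 100 μg/mL in 10-fold serial dilutions in complete medium (5 concentrations, lowest 0.01 μg/mL). Emetine reference. IC50 from nonlinear dose–response fitting; mean ± SEM, n = 3.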
In general terms: Tetrazolium assays rely on reduction of a dye to a coloured formazan, in cell work by metabolically active cells.

The test system of series [19] is Plasmodium berghei. As to the kind of experiment: Antimalarial activity against Plasmodium berghei infected in NMRI mouse assessed as host survival time at 30 mg/kg, po administered on day 0, 1 and 2 after postinfection (reference value: 4 days). The series is classed as functional. The method, boiled down:
as §2

Series [20] concerns Plasmodium berghei. Nature of the series: Antimalarial activity against Plasmodium berghei infected in NMRI mouse assessed as host survival time at 100 mg/kg, po administered on day 0, 1 and 2 after postinfection (reference value: 4 days). The series is classed as functional. An outline of the steps:
as §2

Series [21] deals with T2, Chloroquine resistance transporter (Plasmodium falciparum) (UniProt Q9N623).
T2 sequence (whole entry): T1 sequence (Q9N623 whole entry)
As to the kind of experiment: Inhibition of chloroquine-sensitive Plasmodium falciparum D10 chloroquine resistance transporter expressed in xenopus laevis oocytes assessed as inhibition of [3H]chloroquine uptake after 1 to 2 hrs. Conditions: Oocyte. The series is classed as cell-based.

Structures are written as SMILES. Activity calls are given as the source filed them. The calls are words filed in the database; no cut-off is given here.

Regarding `COc1ccc(CN(C)Cc2ccccc2CNc2ccnc3cc(Cl)ccc23)cc1`, in the series with Plasmodium falciparum [1], the “Ratio IC50” value amounted to 0.8. Besides, the IC50 in [2] came out at 0.46 equivalents; with Plasmodium falciparum [3], 134 nM; in the series with Plasmodium falciparum [4], 175 nM. Moreover, the pKa turned out to be 9.85 in series [5] and 7.47 in series [6].
Take `CN(Cc1ccccc1)Cc1ccccc1CNc1ccnc2cc(Cl)ccc12`: the Activity is reported as 99.6% with Plasmodium berghei [7], 0.09% in the series with Plasmodium berghei [8], 99.9% in the series with Plasmodium berghei [9] and 0.3% in the series on Plasmodium berghei [13]. For the same molecule, the “Ratio IC50” value in the series on Plasmodium falciparum [1] was 0.9. The figures for the Time with Plasmodium berghei [10] and with Plasmodium berghei [12] were 20.7 days and 30 days, respectively. Moreover, the IC50 came out at 58000 nM in [11], 1.1 equivalents in series [2], 122 nM in the series with Plasmodium falciparum [3] and 140 nM in the series with Plasmodium falciparum [4]. Moreover, the pKa in series [5] amounted to 9.85; in [6] it was 7.57.
With `CN(Cc1ccccc1)Cc1cccc(CNc2ccnc3cc(Cl)ccc23)c1`, in the series with Plasmodium falciparum [1], the “Ratio IC50” value came out at 1. In addition, the selectivity ratio in series [14] is 1270. The IC50 is 36000 nM in series [11]; 0.69 equivalents in series [2]; 43 nM in the series on Plasmodium falciparum [3]; 41 nM with Plasmodium falciparum [4]; 70000 nM with CHO. For the same molecule, the Activity in the series on Plasmodium berghei [15] is 99.9%; with Plasmodium berghei [16] it was 99.9%; with Plasmodium berghei [17], 0.1%; with Plasmodium berghei [18], 0.09%. The pKa in series [5] worked out at 9.77; in [6], 7.63. For the same molecule, the values for the Time in the series on Plasmodium berghei [19] and with Plasmodium berghei [20] were 16.7 days and 30 days, respectively.
Regarding `CN(Cc1ccc(Cl)cc1)Cc1cccc(CNc2ccnc3cc(Cl)ccc23)c1`, the “Ratio IC50” value in the series on Plasmodium falciparum [1] is 0.6. The IC50 was 0.66 equivalents in series [2], 85 nM with Plasmodium falciparum [3] and 138 nM with Plasmodium falciparum [4]. The pKa in series [5] worked out at 9.89; in series [6], 7.55.
Turning to `CN(Cc1ccc(Cl)cc1)Cc1ccccc1CNc1ccnc2cc(Cl)ccc12`, the figures for the IC50 (in [2]; in the series on Plasmodium falciparum [3]) were 1.4 equivalents and 1130 nM, respectively. Further, the pKa is 9.6 in series [5] and 7.44 in series [6].
On to `CC[C@H]1CN2CCc3cc(OC)c(OC)cc3[C@@H]2C[C@@H]1C[C@H]1NCCc2cc(OC)c(OC)cc21` [EMETINE], for which the IC50 with CHO was determined as 80 nM.
With `CN(Cc1ccc(N(C)C)cc1)Cc1ccccc1CNc1ccnc2cc(Cl)ccc12`, the “Ratio IC50” value in the series on Plasmodium falciparum [1] is 0.8. Also, the IC50 in series [2] is 0.48 equivalents; with Plasmodium falciparum [3], 149 nM; in the series with Plasmodium falciparum [4], 178 nM. In addition, the pKa in series [5] amounted to 9.71; in [6] it was 7.4.
Consider `CN(Cc1ccc(CNc2ccnc3cc(Cl)ccc23)cc1)Cc1ccc(N(C)C)cc1`, for which the “Ratio IC50” value with Plasmodium falciparum [1] turned out to be 0.8. Also, the selectivity ratio in series [14] is more than 4790. The IC50 in series [2] is 0.4 equivalents; in the series on Plasmodium falciparum [3], 36 nM; in the series with Plasmodium falciparum [4] it was 47 nM; in the series on CHO, more than 225000 nM. In addition, the results for the pKa in [5] and in [6] were 9.66 and 7.33, respectively.
Turning to `CN(Cc1ccc(N(C)C)cc1)Cc1cccc(CNc2ccnc3cc(Cl)ccc23)c1`, the values for the IC50 (in series [2]; with Plasmodium falciparum [3]; in the series on Plasmodium falciparum [4]) were 0.5 equivalents, 281 nM and more than 0.1 µg/mL, respectively. The values for the pKa in series [5] and in [6] were 9.67 and 7.36, respectively.
Consider `COc1ccc(CN(C)Cc2ccc(CNc3ccnc4cc(Cl)ccc34)cc2)cc1`, for which the “Ratio IC50” value in the series with Plasmodium falciparum [1] is 0.7. Further, the IC50 in [2] amounted to 1.44 equivalents; in the series on Plasmodium falciparum [3], 88 nM; in the series with Plasmodium falciparum [4], 130 nM. Further, the pKa came to 9.7 in [5] and 7.44 in series [6].
With `CN(Cc1ccc(Cl)cc1)Cc1ccc(CNc2ccnc3cc(Cl)ccc23)cc1`, the IC50 was 0.34 equivalents in series [2], more than 10 µg/mL with Plasmodium falciparum [3] and more than 0.1 µg/mL with Plasmodium falciparum [4]. Moreover, the pKa in series [5] came to 9.74; in [6], 7.44.
As to `COc1ccc(CN(C)Cc2cccc(CNc3ccnc4cc(Cl)ccc34)c2)cc1`, the “Ratio IC50” value with Plasmodium falciparum [1] came out at 1.3. In addition, the figures for the IC50 (in series [2]; with Plasmodium falciparum [3]; with Plasmodium falciparum [4]) were 0.52 equivalents, 120 nM and 91 nM, respectively. In addition, the pKa in series [5] was found to be 9.67; in series [6], 7.38.
With `CCN(CC)CCCC(C)Nc1ccnc2cc(Cl)ccc12` (stereo not drawn) [CHLOROQUINE], the IC50 in series [2] was 1.9 equivalents. Besides, in series [21], the inhibition result was “Active”.
